Laboratory results published in ChEMBL document CHEMBL1795205, “The new 5- or 6-azapyrimidine and cyanuric acid derivatives of l-ascorbic acid bearing the free C-5 hydroxy or C-4 amino group at the ethylenic spacer: CD-spectral absolute configuration determination and biological activity evaluations” (Eur J Med Chem, 2011).
pIC50: −log10 of the molar value.

These molecules were tested on HeLa (assay: Cytostatic activity against human HeLa cells assessed as inhibition of cell proliferation after 72 hrs by MTT assay). Settings: not given.
Format: functional, cell-based
Summary of the method: (§1)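 Monolayer cells grown in DMEM with 10% FBS were seeded on day 0 at 3000–6000 cells/well, set by each line's doubling time. Agents were added the next step in five 10-fold dilutions (0.01–100) for 72 h, with DMSO ≤0.1% and a solvent control. MTT absorbance was converted to percentage growth versus untreated wells on the same plate. Where all PGs exceeded 50, the top concentration was reported as ">". ANOVA/Tukey, p<0.05.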

Row | pIC50 | Structure (SMILES)
1 | 4.11 | NC1(CCn2c(=O)[nH]c(=O)[nH]c2=O)OC(=O)C(OCc2ccccc2)=C1OCc1ccccc1 (racemic)
2 | < 4.00 | NC1(CCn2ccc(=O)[nH]c2=O)OC(=O)C(OCc2ccccc2)=C1OCc1ccccc1 (racemic)
3 | 4.35 | O=C1O/C(=C\Cn2ncc(=O)[nH]c2=O)C(OCc2ccccc2)=C1OCc1ccccc1
4 | < 4.00 | Nc1ncn(C[C@H](O)[C@H]2OC(=O)C(OCc3ccccc3)=C2OCc2ccccc2)c(=O)n1

What follows are molecules tested on MIA PaCa-2 (assay: Cytostatic activity against human MIAPaCa2 cells assessed as inhibition of cell proliferation after 72 hrs by MTT assay). Settings: MIA PaCa-2, 72 h.
Format: functional, cell-based
Summary of the method: as §1

Row | pIC50 | Structure (SMILES)
5 | < 4.00 | NC1(CCn2c(=O)[nH]c(=O)[nH]c2=O)OC(=O)C(OCc2ccccc2)=C1OCc1ccccc1 (racemic)
6 | < 4.00 | NC1(CCn2ccc(=O)[nH]c2=O)OC(=O)C(OCc2ccccc2)=C1OCc1ccccc1 (racemic)
7 | 4.69 | O=C1O/C(=C\Cn2ncc(=O)[nH]c2=O)C(OCc2ccccc2)=C1OCc1ccccc1
8 | 4.14 | Nc1ncn(C[C@H](O)[C@H]2OC(=O)C(OCc3ccccc3)=C2OCc2ccccc2)c(=O)n1

Each molecule was assayed on HepG2 (assay: Cytostatic activity against human HepG2 cells assessed as inhibition of cell proliferation after 72 hrs by MTT assay). Settings: HepG2, 72 h.
Format: functional, cell-based
Summary of the method: as §1

Row | pIC50 | Structure (SMILES)
9 | < 4.00 | NC1(CCn2c(=O)[nH]c(=O)[nH]c2=O)OC(=O)C(OCc2ccccc2)=C1OCc1ccccc1 (racemic)
10 | < 4.00 | NC1(CCn2ccc(=O)[nH]c2=O)OC(=O)C(OCc2ccccc2)=C1OCc1ccccc1 (racemic)
11 | 4.38 | O=C1O/C(=C\Cn2ncc(=O)[nH]c2=O)C(OCc2ccccc2)=C1OCc1ccccc1
12 | < 4.00 | Nc1ncn(C[C@H](O)[C@H]2OC(=O)C(OCc3ccccc3)=C2OCc2ccccc2)c(=O)n1

The molecules below were run on WI-38 (assay: Cytotoxicity against human WI38 cells assessed as inhibition of cell proliferation after 72 hrs by MTT assay). Settings: WI-38, 72 h.
Format: cell-based
Summary of the method: as §1

Row | Structure (SMILES) | pIC50
13 | NC1(CCn2c(=O)[nH]c(=O)[nH]c2=O)OC(=O)C(OCc2ccccc2)=C1OCc1ccccc1 (racemic) | < 4.00
14 | NC1(CCn2ccc(=O)[nH]c2=O)OC(=O)C(OCc2ccccc2)=C1OCc1ccccc1 (racemic) | < 4.00
15 | O=C1O/C(=C\Cn2ncc(=O)[nH]c2=O)C(OCc2ccccc2)=C1OCc1ccccc1 | 4.61
16 | Nc1ncn(C[C@H](O)[C@H]2OC(=O)C(OCc3ccccc3)=C2OCc2ccccc2)c(=O)n1 | < 4.00

The molecules below were run on SW-620 (assay: Cytostatic activity against human SW620 cells assessed as inhibition of cell proliferation after 72 hrs by MTT assay). Settings: SW-620, 72 h.
Format: functional, cell-based
Summary of the method: as §1

Row | pIC50 | Structure (SMILES)
17 | < 4.00 | NC1(CCn2c(=O)[nH]c(=O)[nH]c2=O)OC(=O)C(OCc2ccccc2)=C1OCc1ccccc1 (racemic)
18 | < 4.00 | NC1(CCn2ccc(=O)[nH]c2=O)OC(=O)C(OCc2ccccc2)=C1OCc1ccccc1 (racemic)
19 | 4.44 | O=C1O/C(=C\Cn2ncc(=O)[nH]c2=O)C(OCc2ccccc2)=C1OCc1ccccc1
20 | < 4.00 | Nc1ncn(C[C@H](O)[C@H]2OC(=O)C(OCc3ccccc3)=C2OCc2ccccc2)c(=O)n1

These molecules were tested on MCF7 (assay: Cytostatic activity against human MCF7 cells assessed as inhibition of cell proliferation after 72 hrs by MTT assay). Settings: MCF7, 72 h.
Format: functional, cell-based
Summary of the method: as §1

Row | pIC50 | Structure (SMILES)
21 | 4.07 | NC1(CCn2c(=O)[nH]c(=O)[nH]c2=O)OC(=O)C(OCc2ccccc2)=C1OCc1ccccc1 (racemic)
22 | < 4.00 | NC1(CCn2ccc(=O)[nH]c2=O)OC(=O)C(OCc2ccccc2)=C1OCc1ccccc1 (racemic)
23 | 5.42 | O=C1O/C(=C\Cn2ncc(=O)[nH]c2=O)C(OCc2ccccc2)=C1OCc1ccccc1
24 | 4.13 | Nc1ncn(C[C@H](O)[C@H]2OC(=O)C(OCc3ccccc3)=C2OCc2ccccc2)c(=O)n1
